Calls of active or inactive are those of the source. The rule behind the calls is not given here.
Assays:
[1] = system: Bacillus subtilis; test: Antibacterial activity against Bacillus subtilis 168; assay type: functional, organism-based; conditions: subsp. subtilis str. 168
Method in brief: (§1)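 Agar plate diffusion: 5.5 mm susceptibility disks loaded with 5 µg pure compound (1 mg for crude extracts) placed on agar plates seeded with the test organism (B. subtilis 168, S. aureus ATCC 25923, E. coli ATCC 25922 or C. albicans); inhibition zones read after 24 h incubation at 37 °C.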

[2] = system: Staphylococcus aureus; test: Antibacterial activity against Staphylococcus aureus ATCC 25923; assay type: functional, organism-based; method in brief: as §1
[3] = system: Escherichia coli; test: Antibacterial activity against Escherichia coli ATCC 25922; assay type: functional, organism-based; method in brief: as §1
[4] = system: Bacillus subtilis; test: Antibacterial activity against Bacillus subtilis 168 at 5 ug after 24 hrs by agar plate diffusion assay; assay type: functional; conditions: subsp. subtilis str. 168, 24 h, read-out: IZ; method in brief: as §1
[5] = system: Staphylococcus aureus; test: Antibacterial activity against Staphylococcus aureus ATCC 25923 at 5 ug after 24 hrs by agar plate diffusion assay; assay type: functional; conditions: ATCC 25923, 24 h, read-out: IZ; method in brief: as §1
[6] = system: Escherichia coli; test: Antibacterial activity against Escherichia coli ATCC 25922 at 5 ug after 24 hrs by agar plate diffusion assay; assay type: functional, organism-based; method in brief: as §1
[7] = system: Candida albicans; test: Antifungal activity against Candida albicans at 5 ug after 24 hrs by agar plate diffusion assay; assay type: functional, organism-based; method in brief: as §1

For `CC1CCCCCC(O)C(=O)C(SC2CC(=O)OC(C)CCCCCC(O)C2=O)CC(=O)O1` (centres undefined), the Activity [1] was “inactive”, the Activity [2] was “inactive” and the Activity [3] was “inactive”.

For `COC(=O)C(O)CSC1CC(=O)OC(C)CCCCCC(O)C1=O` (centres undefined), the Activity [1] was “inactive”, the Activity [2] was “inactive” and the Activity [3] was “inactive”.

`O=C(O)c1ccc(CO)o1` [SUMIKI'S ACID] was tested, and the zone of inhibition at 5 µg/disc [4] was 7 mm, the zone of inhibition at 5 µg/disc [5] was 7 mm and the “inhibition zone (IZ)” value [6] was “inactive”. For the same compound, the “inhibition zone (IZ)” value [7] was “inactive”.

With `CC(=O)OCc1ccc(C(=O)O)o1` [ACETYL SUMIKI'S ACID] the zone of inhibition at 5 µg/disc [4] was 7 mm, the zone of inhibition at 5 µg/disc [5] was 7 mm and the “inhibition zone (IZ)” value [6] was “inactive”. For the same compound, the “inhibition zone (IZ)” value [7] was “inactive”.

Reference: ChEMBL document CHEMBL1150820, “New macrolides and furan carboxylic acid derivative from the sponge-derived fungus Cladosporium herbarum” (2001)
